Results on 18 compounds are retold here after ChEMBL document CHEMBL2417539, “1-substituted (Dibenzo[b,d]thiophen-4-yl)-2-morpholino-4H-chromen-4-ones endowed with dual DNA-PK/PI3-K inhibitory activity” (J Med Chem, 2013).

In test [1] the test system is HeLa. The experiment in a line: Antiproliferative activity against human HeLa cells assessed as cell survival ratio at 0.1 uM treated 1 hr before 2Gy ionizing radiation measured after 6 to 8 days by DMR clonogenic assay. It counts as functional. In short, it runs like this:
(§1)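 HeLa cells seeded in 6-well dishes, incubated overnight at 37 °C/5% CO2, pre-treated 1 h with vehicle or inhibitor (0.1 or 0.5 μM), then given 2 Gy X-ray IR and held overnight. Medium then replaced without compound and culture continued 6-8 days. Colonies Giemsa-stained and counted automatically. DMR = % survival (vehicle, 2 Gy) / % survival (compound, 2 Gy).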

In test [2] the test system is HeLa. The experiment in a line: Antiproliferative activity against human HeLa cells assessed as cell survival ratio at 0.5 uM treated 1 hr before 2Gy ionizing radiation measured after 6 to 8 days by DMR clonogenic assay. It counts as functional. The method in brief:
as §1

For test [3], the target named is DNA-dependent protein kinase catalytic subunit (Homo sapiens, UniProt P78527). The experiment in a line: Inhibition of human DNA-PK using GST-tagged p53N66 as substrate after 1 hr by ELISA-based chemiluminiscence assay.
Sequence of DNA-dependent protein kinase catalytic subunit (P78527 whole entry): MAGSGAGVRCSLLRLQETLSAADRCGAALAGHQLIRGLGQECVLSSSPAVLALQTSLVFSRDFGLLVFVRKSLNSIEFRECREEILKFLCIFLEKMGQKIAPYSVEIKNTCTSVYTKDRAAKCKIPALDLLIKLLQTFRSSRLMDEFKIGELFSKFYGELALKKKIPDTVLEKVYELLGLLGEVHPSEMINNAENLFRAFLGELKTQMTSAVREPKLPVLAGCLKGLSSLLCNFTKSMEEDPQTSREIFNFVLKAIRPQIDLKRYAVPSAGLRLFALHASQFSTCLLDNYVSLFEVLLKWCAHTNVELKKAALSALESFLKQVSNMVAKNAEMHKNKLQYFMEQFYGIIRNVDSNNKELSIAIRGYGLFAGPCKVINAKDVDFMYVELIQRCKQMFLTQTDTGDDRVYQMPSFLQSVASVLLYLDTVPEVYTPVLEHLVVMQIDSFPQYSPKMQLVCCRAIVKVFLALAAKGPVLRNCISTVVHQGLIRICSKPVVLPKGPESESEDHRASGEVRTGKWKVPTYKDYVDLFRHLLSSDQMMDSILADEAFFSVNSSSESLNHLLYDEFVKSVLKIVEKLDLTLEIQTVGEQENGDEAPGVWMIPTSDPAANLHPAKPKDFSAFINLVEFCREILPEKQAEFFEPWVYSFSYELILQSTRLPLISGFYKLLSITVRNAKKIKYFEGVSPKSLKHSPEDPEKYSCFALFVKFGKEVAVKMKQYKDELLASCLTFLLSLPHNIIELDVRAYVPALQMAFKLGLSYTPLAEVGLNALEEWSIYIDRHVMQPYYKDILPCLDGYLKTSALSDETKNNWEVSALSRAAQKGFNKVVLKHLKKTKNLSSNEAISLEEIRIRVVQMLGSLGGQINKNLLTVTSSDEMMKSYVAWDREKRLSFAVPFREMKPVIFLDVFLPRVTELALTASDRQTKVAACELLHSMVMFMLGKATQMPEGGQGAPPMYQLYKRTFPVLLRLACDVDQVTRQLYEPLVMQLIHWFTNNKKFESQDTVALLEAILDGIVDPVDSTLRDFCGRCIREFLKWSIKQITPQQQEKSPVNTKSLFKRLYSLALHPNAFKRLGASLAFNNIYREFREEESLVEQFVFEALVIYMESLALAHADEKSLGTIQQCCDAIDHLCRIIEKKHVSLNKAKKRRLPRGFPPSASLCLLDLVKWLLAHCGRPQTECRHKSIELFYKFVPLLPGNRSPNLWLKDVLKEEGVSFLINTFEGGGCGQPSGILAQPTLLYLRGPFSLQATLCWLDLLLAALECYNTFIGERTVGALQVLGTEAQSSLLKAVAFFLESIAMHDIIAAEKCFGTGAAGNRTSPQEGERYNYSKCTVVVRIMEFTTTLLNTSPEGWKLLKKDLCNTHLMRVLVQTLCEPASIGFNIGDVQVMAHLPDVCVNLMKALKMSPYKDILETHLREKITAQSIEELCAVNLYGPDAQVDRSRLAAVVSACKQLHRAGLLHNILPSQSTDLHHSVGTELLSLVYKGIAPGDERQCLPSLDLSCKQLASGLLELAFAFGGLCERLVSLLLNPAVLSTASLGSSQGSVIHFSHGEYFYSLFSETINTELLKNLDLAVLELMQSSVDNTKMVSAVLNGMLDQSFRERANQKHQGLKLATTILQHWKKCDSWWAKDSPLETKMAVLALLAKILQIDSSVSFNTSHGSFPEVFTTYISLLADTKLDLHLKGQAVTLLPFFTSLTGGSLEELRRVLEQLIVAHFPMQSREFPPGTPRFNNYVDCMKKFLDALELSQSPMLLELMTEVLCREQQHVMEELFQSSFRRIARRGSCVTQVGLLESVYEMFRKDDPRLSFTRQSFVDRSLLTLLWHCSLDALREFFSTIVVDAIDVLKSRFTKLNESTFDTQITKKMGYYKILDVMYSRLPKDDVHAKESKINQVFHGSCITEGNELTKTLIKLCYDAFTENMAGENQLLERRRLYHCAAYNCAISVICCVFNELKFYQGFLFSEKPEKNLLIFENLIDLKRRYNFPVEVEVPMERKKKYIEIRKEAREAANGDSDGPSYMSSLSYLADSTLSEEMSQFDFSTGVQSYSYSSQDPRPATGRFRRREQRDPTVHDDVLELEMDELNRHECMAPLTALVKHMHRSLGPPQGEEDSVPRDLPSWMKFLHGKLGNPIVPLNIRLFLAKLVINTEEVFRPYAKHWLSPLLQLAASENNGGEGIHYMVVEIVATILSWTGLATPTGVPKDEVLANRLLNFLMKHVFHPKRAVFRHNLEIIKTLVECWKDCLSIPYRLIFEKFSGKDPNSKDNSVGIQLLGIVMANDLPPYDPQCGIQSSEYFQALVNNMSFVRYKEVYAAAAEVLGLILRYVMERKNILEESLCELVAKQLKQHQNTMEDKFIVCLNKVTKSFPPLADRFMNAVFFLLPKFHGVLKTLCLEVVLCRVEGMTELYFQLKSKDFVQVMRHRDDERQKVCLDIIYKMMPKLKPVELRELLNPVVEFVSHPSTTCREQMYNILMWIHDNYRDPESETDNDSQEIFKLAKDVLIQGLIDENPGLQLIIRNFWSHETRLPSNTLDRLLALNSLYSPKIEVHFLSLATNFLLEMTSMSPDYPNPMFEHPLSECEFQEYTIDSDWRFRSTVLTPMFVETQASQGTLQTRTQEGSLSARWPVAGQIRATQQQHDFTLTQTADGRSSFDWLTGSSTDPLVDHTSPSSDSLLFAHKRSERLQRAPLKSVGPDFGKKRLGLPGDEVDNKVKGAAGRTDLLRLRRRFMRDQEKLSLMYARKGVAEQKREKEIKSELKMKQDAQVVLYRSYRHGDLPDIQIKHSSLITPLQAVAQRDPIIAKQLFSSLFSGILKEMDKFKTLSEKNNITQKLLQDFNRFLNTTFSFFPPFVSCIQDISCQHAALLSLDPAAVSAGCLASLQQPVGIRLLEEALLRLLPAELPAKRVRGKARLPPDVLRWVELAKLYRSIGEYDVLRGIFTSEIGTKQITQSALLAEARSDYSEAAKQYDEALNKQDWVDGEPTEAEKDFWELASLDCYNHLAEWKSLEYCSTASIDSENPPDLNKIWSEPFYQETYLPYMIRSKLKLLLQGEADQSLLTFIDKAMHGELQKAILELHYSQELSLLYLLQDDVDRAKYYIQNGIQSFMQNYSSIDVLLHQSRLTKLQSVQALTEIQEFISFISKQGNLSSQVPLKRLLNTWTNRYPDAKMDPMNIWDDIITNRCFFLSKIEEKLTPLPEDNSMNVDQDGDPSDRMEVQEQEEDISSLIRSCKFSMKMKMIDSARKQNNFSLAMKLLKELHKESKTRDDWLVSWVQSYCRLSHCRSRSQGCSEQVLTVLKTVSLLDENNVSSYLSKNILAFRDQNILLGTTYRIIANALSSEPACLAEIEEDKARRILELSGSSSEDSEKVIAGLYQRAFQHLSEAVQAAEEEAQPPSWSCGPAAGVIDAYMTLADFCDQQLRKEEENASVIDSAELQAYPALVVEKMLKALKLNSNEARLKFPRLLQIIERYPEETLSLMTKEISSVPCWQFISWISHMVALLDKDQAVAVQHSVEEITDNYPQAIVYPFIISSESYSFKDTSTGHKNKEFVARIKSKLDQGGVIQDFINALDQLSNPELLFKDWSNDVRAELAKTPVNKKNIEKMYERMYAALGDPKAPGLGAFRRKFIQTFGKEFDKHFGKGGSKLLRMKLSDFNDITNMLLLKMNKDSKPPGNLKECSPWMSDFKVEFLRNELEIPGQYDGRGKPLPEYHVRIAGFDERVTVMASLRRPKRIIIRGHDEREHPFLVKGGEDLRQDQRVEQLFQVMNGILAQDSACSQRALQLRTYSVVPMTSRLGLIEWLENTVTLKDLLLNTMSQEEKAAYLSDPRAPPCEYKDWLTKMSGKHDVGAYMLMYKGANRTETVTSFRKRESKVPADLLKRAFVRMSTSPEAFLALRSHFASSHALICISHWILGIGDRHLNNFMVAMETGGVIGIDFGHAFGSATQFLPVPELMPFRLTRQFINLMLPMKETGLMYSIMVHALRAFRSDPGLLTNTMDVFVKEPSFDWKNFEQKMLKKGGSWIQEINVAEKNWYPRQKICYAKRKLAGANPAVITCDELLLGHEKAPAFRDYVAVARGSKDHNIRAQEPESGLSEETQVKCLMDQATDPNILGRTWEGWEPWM

What is called IC50 is the concentration that gives 50% inhibition. High values mean lower potency, low ones higher potency. Regarding `CCN(CCC(=O)Nc1ccc(-c2cccc3c(=O)cc(N4CCOCC4)oc23)c2sc3ccccc3c12)Cc1ccncc1`, the Ratio with HeLa [1] stood at 1; in the test with HeLa [2] it was 1.6. This compound also had a half-maximal inhibitory concentration (IC50) in test [3] of 31 nM.
In the same order, the values of `CN1CCN(C(=O)COc2ccc(-c3cccc4c(=O)cc(N5CCOCC5)oc34)c3sc4ccccc4c23)CC1` are 1.1, 1.8 and 29 nM.
Take `C[C@@H]1CN(CCOc2ccc(-c3cccc4c(=O)cc(N5CCOCC5)oc34)c3sc4ccccc4c23)C[C@H](C)O1`: the Ratio in the test with HeLa [1] stood at 1.1; in the test on HeLa [2] it was 3.2. The IC50 in test [3] was determined as 10 nM.
On to `CN1CCCN(CCOc2ccc(-c3cccc4c(=O)cc(N5CCOCC5)oc34)c3sc4ccccc4c23)CC1`, for which the Ratio is recorded as 1.5 in the test with HeLa [1] and 3.6 in the test on HeLa [2]. This compound also displayed a 50% inhibitory concentration (IC50) in test [3] of 10 nM.
In the same order, the values of `COCCNCCC(=O)Nc1ccc(-c2cccc3c(=O)cc(N4CCOCC4)oc23)c2sc3ccccc3c12` are 2.3, 5.9 and 8 nM.
For the compound `O=C(CCNCCN1CCOCC1)Nc1ccc(-c2cccc3c(=O)cc(N4CCOCC4)oc23)c2sc3ccccc3c12`, the Ratio is reported as 1.3 in the test with HeLa [1] and 1.9 in the test on HeLa [2]. This compound returned an IC50 in test [3] of 6 nM.
Regarding `O=C(CCNCC1CCCO1)Nc1ccc(-c2cccc3c(=O)cc(N4CCOCC4)oc23)c2sc3ccccc3c12` (centres undefined), the Ratio with HeLa [1] is 2; with HeLa [2], 4.7. Moreover, in test [3], the half-maximal inhibitory concentration (IC50) came to 7 nM.
For the compound `CC(C)NCC(=O)CN1CCN(CC(=O)Nc2ccc(-c3cccc4c(=O)cc(N5CCOCC5)oc34)c3sc4ccccc4c23)CC1`, the Ratio is 2 in the test on HeLa [1] and 8.8 in the test on HeLa [2]. Moreover, the IC50 in test [3] amounted to 6 nM.
Consider `O=C(CN1CCNCC1)Nc1ccc(-c2cccc3c(=O)cc(N4CCOCC4)oc23)c2sc3ccccc3c12`, for which the Ratio in the test with HeLa [1] is on record as 1.4; with HeLa [2], 5. The IC50 in test [3] was found to be 24 nM.
In the case of `O=C(CN1CCCNCC1)Nc1ccc(-c2cccc3c(=O)cc(N4CCOCC4)oc23)c2sc3ccccc3c12`, the values for the Ratio with HeLa [1] and in the test on HeLa [2] were 1.4 and 1.5, respectively. Further, in test [3], the IC50 was found to be 22 nM.
Regarding `CCN1CCCC1CNCC(=O)Nc1ccc(-c2cccc3c(=O)cc(N4CCOCC4)oc23)c2sc3ccccc3c12` (centres undefined), the Ratio is reported as 1.2 in the test on HeLa [1] and 5.9 in the test with HeLa [2]. Half-maximal inhibition in test [3] (IC50) required 30 nM.
The matching figures for `CN(C)CCN(C)CCC(=O)Nc1ccc(-c2cccc3c(=O)cc(N4CCOCC4)oc23)c2sc3ccccc3c12`: 1.2, 5.1 and 78 nM.
Consider `CN1CCCC1CCNCC(=O)Nc1ccc(-c2cccc3c(=O)cc(N4CCOCC4)oc23)c2sc3ccccc3c12` (centres undefined), for which the Ratio in the test on HeLa [1] was 1.1; with HeLa [2], 2.4. The 50% inhibitory concentration (IC50) in test [3] was 43 nM.
With `O=C(CNCCN1CCOCC1)Nc1ccc(-c2cccc3c(=O)cc(N4CCOCC4)oc23)c2sc3ccccc3c12`, the Ratio in the test with HeLa [1] was 1.4; with HeLa [2], 4.7. In addition, half-maximal inhibition in test [3] (IC50) was put at 12 nM.
In the same order, the values of `CC(C)N1CCN(CCC(=O)Nc2ccc(-c3cccc4c(=O)cc(N5CCOCC5)oc34)c3sc4ccccc4c23)CC1` are 1.2, 3.6 and 37 nM.
For the compound `COc1ccc(CNCC(=O)Nc2ccc(-c3cccc4c(=O)cc(N5CCOCC5)oc34)c3sc4ccccc4c23)cc1`, the Ratio in the test on HeLa [1] is 1.4; with HeLa [2], 6.8. The compound further registered a concentration for half-maximal inhibition (IC50) in test [3] of 38 nM.
For `O=C(CN1CCCN(CCO)CC1)Nc1ccc(-c2cccc3c(=O)cc(N4CCOCC4)oc23)c2sc3ccccc3c12`, the figures for the Ratio in the test on HeLa [1] and with HeLa [2] were 1.2 and 3.3, respectively. Besides, it took 30 nM to reach half-maximal inhibition in test [3] (IC50).
The matching figures for `CN(C)CCN1CCN(CCC(=O)Nc2ccc(-c3cccc4c(=O)cc(N5CCOCC5)oc34)c3sc4ccccc4c23)CC1`: 1.1, 1.3 and 10 nM.
